From ChEMBL document CHEMBL1125894, “Dual-action cephalosporins: cephalosporin 3'-quaternary ammonium quinolones” (1991)
Converted amounts (≈) assume the structure as drawn. “And” between values parts separate entries of the source, which are not always exact repeats. Identical values can stand only once.

Tests used:
Format in all cases: functional
[1] = tested on: Pseudomonas aeruginosa; experiment: In vivo activity in murine against Pseudomonas aeruginosa 5712 infection after sc administration.
Outline: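 Mouse protection test in CD1 Swiss albino mice (18–20 g) infected intraperitoneally with 0.5 mL of diluted P. aeruginosa suspension. Mice received 1.0 mL subcutaneously at the neck base within 5 min of infection and a second treatment 3 h after infection. Doses ranged from 0.05 to 250 mg/kg, with six mice per group. ED50 was calculated by the Reed–Muench method.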

[2] = tested on: Staphylococcus aureus; experiment: In vivo activity in murine against Staphylococcus aureus Smith (MS) infection after sc administration.
Outline: (§1)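 Mouse protection test in CD1 Swiss albino mice (18–20 g). Mice were infected intraperitoneally with 0.5 mL of a diluted bacterial suspension, then treated within 5 min with one 1.0 mL subcutaneous dose at the dorsal base of the neck. Doses ranged from 0.05 to 250 mg/kg, with six mice per group. ED50 was calculated by the Reed–Muench method.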

[3] = tested on: Escherichia coli; experiment: In vivo activity in murine against Escherichia coli 257 infection after sc administration.; outline: as §1
[4] = tested on: Streptococcus pneumoniae; experiment: In vitro antibacterial activity against Streptococcus pneumoniae 6301
Outline: (§2)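 Broth macrodilution with serial 2-fold dilutions in cation-supplemented Mueller-Hinton broth containing 10% goat serum. The value is reported as the MIC.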

[5] = tested on: Klebsiella pneumoniae; experiment: In vitro antibacterial activity against Klebsiella pneumoniae A
Outline: (§3)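 Serial 2-fold dilutions in the NCCLS broth microdilution method for aerobic nonfastidious organisms, with an 18-h incubation. The value is reported as the minimum inhibitory concentration (MIC).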

[6] = tested on: Citrobacter freundii; experiment: In vivo activity in murine against Citrobacter freundii BS#16 infection after sc administration.
Outline: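 CD1 Swiss albino mice (18–20 g) infected intraperitoneally with 0.5 mL diluted bacterial culture suspension. Single subcutaneous treatment within 5 min, 1.0 mL at dorsal base of neck, serial dilutions spanning 0.05–250 mg/kg. Six mice per treatment and control group. ED50 (50% protective dose) derived by Reed and Muench method.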

[7] = tested on: Pseudomonas aeruginosa; experiment: In vitro antibacterial activity against Pseudomonas aeruginosa 5712; outline: as §3
[8] = tested on: Staphylococcus aureus; experiment: In vitro antibacterial activity against Staphylococcus aureus Smith(MS)
Outline: (§4)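 Staphylococci were tested by the standard agar dilution procedure using serial 2-fold dilutions of agent. The value is reported as the MIC.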

[9] = tested on: Staphylococcus aureus; experiment: In vitro antibacterial activity against Staphylococcus aureus 95(MR); outline: as §4
[10] = tested on: Serratia marcescens; experiment: In vitro antibacterial activity against Serratia marcescens SM; outline: as §3
[11] = tested on: Escherichia coli; experiment: In vitro antibacterial activity against Escherichia coli 257; outline: as §3
[12] = tested on: Streptococcus pyogenes; experiment: In vitro antibacterial activity against Streptococcus pyogenes 4; outline: as §2
[13] = tested on: Streptococcus pneumoniae; experiment: In vivo activity in murine against Streptococcus pneumoniae 6301 infection after sc administration.; outline: as §1
[14] = tested on: Enterobacter cloacae; experiment: In vitro antibacterial activity against Enterobacter cloacae 5699; outline: as §3
[15] = tested on: Enterobacter cloacae; experiment: In vitro antibacterial activity against Enterobacter cloacae P99; outline: as §3
[16] = tested on: Streptococcus pyogenes; experiment: In vivo activity in murine against Streptococcus pyogenes 4 infection after sc administration.; outline: as §1
[17] = tested on: Citrobacter freundii; experiment: In vitro antibacterial activity against Citrobacter freundii BS 16; outline: as §3
[18] = tested on: Serratia marcescens; experiment: In vivo activity in murine against Serratia marcescens SM infection after sc administration.; outline: as §1
[19] = tested on: Klebsiella pneumoniae; experiment: In vivo activity in murine against Klebsiella pneumoniae A infection after sc administration.; outline: as §1
[20] = tested on: Enterobacter cloacae; experiment: In vivo activity in murine against Enterobacter cloacae 5699 infection after sc administration.; outline: as §1
[21] = tested on: Staphylococcus aureus; experiment: In vivo activity in murine against Staphylococcus aureus 753(MR) infection after sc administration.; outline: as §1

Which results are given for `CN1CCN(c2c(F)cc3c(=O)c(C(=O)O)cn(CCF)c3c2F)CC1` [FLEROXACIN]?
ED50 [1]: 14 mg/kg and 31 mg/kg; ED50 [2]: 0.65 mg/kg; ED50 [3]: 0.26 mg/kg; ED50 ([3]; Escherichia coli, sc, read-out: ED50): 0.25 mg/kg; MIC [4]: 8 µg/mL (≈ 21.7 µM); MIC [5]: 0.031 µg/mL (≈ 0.0839 µM); ED50 [6]: 2 mg/kg; MIC [7]: 4 µg/mL (≈ 10.8 µM); MIC [8]: 0.25 µg/mL (≈ 0.677 µM); MIC [9]: 0.25 µg/mL (≈ 0.677 µM); MIC [10]: 0.25 µg/mL (≈ 0.677 µM); MIC [11]: 0.031 µg/mL (≈ 0.0839 µM); MIC [12]: 4 µg/mL (≈ 10.8 µM); ED50 [13]: > 250 mg/kg; MIC [14]: 0.063 µg/mL (≈ 0.171 µM); MIC [15]: 0.031 µg/mL (≈ 0.0839 µM); ED50 [16]: > 250 mg/kg; MIC [17]: 0.25 µg/mL (≈ 0.677 µM); ED50 [18]: < 2 mg/kg; ED50 [19]: 0.3 mg/kg; ED50 [20]: < 2 mg/kg; ED50 [21]: 2.8 mg/kg
